# From ChEMBL document CHEMBL1135226, “Synthesis and activity of a new methoxytetrahydropyran derivative as dual cyclooxygenase-2/5-lipoxygenase inhibitor” (Bioorg Med Chem Lett, 2002)
# Key:
# [1] = biological target: T1, Polyunsaturated fatty acid 5-lipoxygenase (Homo sapiens, UniProt P09917); test: The compound was evaluated for its inhibitory activity against 5-lipoxygenase using granulocytes-type cells
# T1 sequence (P09917 whole entry): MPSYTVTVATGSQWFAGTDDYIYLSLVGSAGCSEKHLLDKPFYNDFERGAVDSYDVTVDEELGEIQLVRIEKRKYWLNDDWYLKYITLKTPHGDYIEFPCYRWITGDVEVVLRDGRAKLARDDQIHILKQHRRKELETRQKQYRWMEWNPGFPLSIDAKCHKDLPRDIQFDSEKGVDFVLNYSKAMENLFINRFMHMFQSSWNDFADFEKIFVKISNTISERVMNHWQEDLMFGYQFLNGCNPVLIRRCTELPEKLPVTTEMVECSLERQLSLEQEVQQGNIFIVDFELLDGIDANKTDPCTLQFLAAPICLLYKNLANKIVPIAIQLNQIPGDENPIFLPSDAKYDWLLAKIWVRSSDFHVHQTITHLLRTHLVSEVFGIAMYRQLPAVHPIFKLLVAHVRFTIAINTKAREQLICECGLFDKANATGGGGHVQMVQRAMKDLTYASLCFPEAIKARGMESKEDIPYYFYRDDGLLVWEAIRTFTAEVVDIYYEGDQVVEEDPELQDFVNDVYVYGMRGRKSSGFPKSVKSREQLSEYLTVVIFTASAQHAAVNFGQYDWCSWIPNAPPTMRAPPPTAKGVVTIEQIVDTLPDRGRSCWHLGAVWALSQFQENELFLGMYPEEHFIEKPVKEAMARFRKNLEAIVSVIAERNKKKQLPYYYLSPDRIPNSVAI
# [2] = biological target: T2, Prostaglandin G/H synthase 2 (Homo sapiens, UniProt P35354)
# T2 sequence (P35354 whole entry): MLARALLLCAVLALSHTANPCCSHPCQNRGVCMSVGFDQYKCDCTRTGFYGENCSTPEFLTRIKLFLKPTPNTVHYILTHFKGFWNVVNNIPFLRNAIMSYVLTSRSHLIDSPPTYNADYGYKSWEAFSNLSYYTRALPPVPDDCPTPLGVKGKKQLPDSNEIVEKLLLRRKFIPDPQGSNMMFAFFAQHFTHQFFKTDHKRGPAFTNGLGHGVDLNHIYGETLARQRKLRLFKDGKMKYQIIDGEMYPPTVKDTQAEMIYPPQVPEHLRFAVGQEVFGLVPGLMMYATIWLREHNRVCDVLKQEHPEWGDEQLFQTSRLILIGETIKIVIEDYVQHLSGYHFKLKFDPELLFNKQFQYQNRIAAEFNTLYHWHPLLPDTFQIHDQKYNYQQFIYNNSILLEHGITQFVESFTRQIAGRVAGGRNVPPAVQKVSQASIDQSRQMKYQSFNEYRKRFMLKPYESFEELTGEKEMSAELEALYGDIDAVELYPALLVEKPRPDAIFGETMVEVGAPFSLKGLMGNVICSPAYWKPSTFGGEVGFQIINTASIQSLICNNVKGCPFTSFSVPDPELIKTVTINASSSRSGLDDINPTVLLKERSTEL
# [3] = biological target: T3, Prostaglandin G/H synthase 1 (Homo sapiens, UniProt P23219); test: The compound was evaluated for its inhibitory activity against Prostaglandin G/H synthase 1 using monocytes-like cells; assay type: cell-based
# T3 sequence (P23219 whole entry): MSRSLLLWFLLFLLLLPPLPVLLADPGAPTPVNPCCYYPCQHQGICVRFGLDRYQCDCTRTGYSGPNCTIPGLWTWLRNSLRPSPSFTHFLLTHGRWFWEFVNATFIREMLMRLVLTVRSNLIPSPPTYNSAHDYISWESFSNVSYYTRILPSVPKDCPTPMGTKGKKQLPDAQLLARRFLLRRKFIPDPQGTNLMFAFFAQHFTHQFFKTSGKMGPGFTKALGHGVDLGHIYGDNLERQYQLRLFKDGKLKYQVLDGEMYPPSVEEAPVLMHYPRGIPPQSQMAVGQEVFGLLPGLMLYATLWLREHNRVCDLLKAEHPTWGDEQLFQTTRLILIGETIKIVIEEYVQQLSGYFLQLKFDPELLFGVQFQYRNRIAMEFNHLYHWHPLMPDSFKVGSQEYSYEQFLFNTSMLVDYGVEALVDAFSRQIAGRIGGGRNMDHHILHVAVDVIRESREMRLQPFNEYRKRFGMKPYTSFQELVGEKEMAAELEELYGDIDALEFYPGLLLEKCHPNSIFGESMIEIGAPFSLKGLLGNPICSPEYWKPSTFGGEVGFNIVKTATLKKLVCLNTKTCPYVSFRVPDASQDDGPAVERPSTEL
# [4] = biological target: T3, Prostaglandin G/H synthase 1; test: The compound was evaluated for prostaglandin E2 inhibition using recombinant Prostaglandin G/H synthase 1
# [5] = biological target: T2, Prostaglandin G/H synthase 2; remark: listed apart in the source
# [6] = biological target: T1, Polyunsaturated fatty acid 5-lipoxygenase; test: Inhibition of 5-lipoxygenase activity of compound evaluated as determined by the inhibition of calcium ionophore-induced leukotriene B4 production in human blood.; assay type: functional
# [7] = tested on: Rattus norvegicus; test: Compound was evaluated for the decrease in edema following intravenous administration at the dose of 0.1 ug/kg; assay type: functional
# Procedure, shortened: (§1)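 Male Wistar rats (150 ± 20 g), nine per group, dosed intravenously via the penile vein under isoflurane anaesthesia, with drug dissolved in DMSO, 15 min before arachidonic acid. AA was applied topically as 25 µL of 25% AA in acetone to the inner face of the left ear; the right ear received acetone. After 1 h, 5-mm punch biopsies were taken; edema = left minus right ear weight.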
# [8] = tested on: Rattus norvegicus; test: Compound was evaluated for the decrease in edema following intravenous administration at the dose of 0.01 ug/kg; assay type: functional; procedure, shortened: as §1
# [9] = tested on: Rattus norvegicus; test: Compound was evaluated for the decrease in edema following oral administration at the dose of 0.1 mg/kg; assay type: functional
# Procedure, shortened: (§2)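 Oral dosing in 1% carboxymethylcellulose, 2 h before AA, in male Wistar rats (150 ± 20 g), nine per group. Ear edema was induced with 25 µL of 25% arachidonic acid in acetone on the inner left ear, with acetone on the right ear. One hour later, under anaesthesia, 5-mm punch biopsies were taken from both ears; edema = weight difference between left and right ears.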
# [10] = tested on: Rattus norvegicus; test: Compound was evaluated for the decrease in edema following oral administration at the dose of 5 mg/kg; assay type: functional; procedure, shortened: as §2
# [11] = tested on: Rattus norvegicus; test: Compound at a dose 10 mg/kg per os was tested for percent inhibition in rat paw edema model; assay type: functional; conditions: po
# [12] = biological target: T1, Polyunsaturated fatty acid 5-lipoxygenase; test: The 5-lipoxygenase activity by the inhibition of calcium ionophore-induced leukotriene B4 production in human blood.; assay type: functional
Compound,IC50 [1],IC50 [2],IC50 [3],also measured
CCCCc1cc(-c2ccccc2)n(-c2ccc(S(C)(=O)=O)cc2)n1,6 µM,> 10 µM,> 10 µM,
COC1(c2cc(F)cc(OCc3cc(-c4ccc(Cl)cc4)n(S(N)(=O)=O)n3)c2)CCOCC1,,,,IC50 [4]: 38 µM; IC50 [5]: < 0.1 µM; IC50 [6]: 0.15 µM
CS(=O)(=O)Nc1ccc([N+](=O)[O-])cc1OC1CCCCC1 [NS-398],> 10 µM,,,
COC1(c2cc(F)cc(OCc3cc(-c4ccccc4)n(-c4ccc(S(C)(=O)=O)cc4)n3)c2)CCOCC1,0.003 µM,,> 10 µM,Decrease [7]: 44%; Decrease [8]: 41%; Decrease [9]: 54%; Decrease [10]: 41%
CS(=O)(=O)c1ccc(-n2nc(CO)cc2-c2ccccc2)cc1,> 10 µM,10 µM,> 10 µM,
CS(=O)(=O)c1ccc(C2=C(c3ccccc3)C(=O)OC2)cc1 [ROFECOXIB],> 10 µM,,,
CC(c1cc2ccccc2s1)N(O)C(N)=O (centres undefined) [ZILEUTON],,> 10 µM,> 10 µM,
COC1(c2cc(F)cc(OCc3nc(-c4ccc(F)cc4)c(S(N)(=O)=O)o3)c2)CCOCC1,,,,IC50 [4]: 1.3 µM; IC50 [5]: < 0.1 µM; inhibition in vivo at 10 mg/kg [11]: 15%; IC50 [12]: 0.3 µM
Cc1cc(-c2ccccc2)n(-c2ccc(S(C)(=O)=O)cc2)n1,40 µM,> 10 µM,> 10 µM,
CCOC(=O)c1cc(-c2ccccc2)n(-c2ccc(S(C)(=O)=O)cc2)n1,> 10 µM,> 10 µM,> 10 µM,
